Our source for the IC50 values is ChEMBL document CHEMBL2311421, “Synthesis, crystal structure and antidiabetic activity of substituted (E)-3-(Benzo [d]thiazol-2-ylamino) phenylprop-2-en-1-one” (Eur J Med Chem, 2013).

Assay [1] in a line: Inhibition of Swiss mouse liver glucosidase. The essentials:
(§1)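 Enzyme source: tissue homogenates of pancreas, liver or small intestine from 12 h-starved 10-week-old male Swiss mice (20 g), made 1:10 w/v in ice-cold 10 mM phosphate buffer with 6 mM NaCl plus protease inhibitors. Spun at 10,000 rpm for 10 min; supernatant diluted to A280 0.4. Assayed as for amylase. IC50 from mean of n = 3.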

Assay [2] in a line: Inhibition of Swiss mouse intestinal glucosidase. The essentials:
as §1

The nature of assay [3]: Inhibition of Swiss mouse pancreatic glucosidase. The essentials: as §1
The next assay deals with T1, Pancreatic alpha-amylase (Sus scrofa, UniProt P00690).
T1 sequence (P00690 whole entry): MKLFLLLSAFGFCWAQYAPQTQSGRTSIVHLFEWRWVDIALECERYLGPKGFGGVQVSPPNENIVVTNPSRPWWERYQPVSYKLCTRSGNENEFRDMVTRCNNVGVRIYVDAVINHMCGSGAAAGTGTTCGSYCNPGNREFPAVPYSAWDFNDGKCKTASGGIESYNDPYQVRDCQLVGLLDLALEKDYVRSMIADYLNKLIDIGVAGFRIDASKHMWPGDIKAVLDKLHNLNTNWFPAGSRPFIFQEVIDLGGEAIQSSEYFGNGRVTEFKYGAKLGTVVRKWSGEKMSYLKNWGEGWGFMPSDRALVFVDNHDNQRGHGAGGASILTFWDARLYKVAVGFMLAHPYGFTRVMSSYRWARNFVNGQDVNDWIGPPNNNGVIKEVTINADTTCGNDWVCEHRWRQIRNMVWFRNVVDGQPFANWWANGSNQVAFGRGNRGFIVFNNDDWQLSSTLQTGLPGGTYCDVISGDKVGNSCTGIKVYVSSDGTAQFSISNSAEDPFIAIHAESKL
Briefly: Inhibition of pig pancreatic alpha-amylase by Bernfeld method.

With `CCOc1ccc2nc(N/C(=C\C(=O)c3ccc(C)cc3)SC)sc2c1`, the half-inhibitory concentration (IC50) in assay [1] (read-out: IC50) was found to be 24.2 µM; in assay [2] (read-out: IC50), 23.5 µM; in assay [3] it was 19.9 µM; against Pancreatic alpha-amylase it was 18.9 µM.
With `CCOc1ccc2nc(N/C(=C\C(=O)c3ccc(Br)cc3)SC)sc2c1`, the IC50 is 15.7 µM in assay [1] (read-out: IC50), 31.9 µM in assay [2] (read-out: IC50), 20.9 µM in assay [3] and 15.9 µM against Pancreatic alpha-amylase.
As to `CS/C(=C/C(=O)c1ccc(Br)cc1)Nc1nc2ccccc2s1`, the IC50 in assay [1] (read-out: IC50) turned out to be 15.4 µM; in assay [2] (read-out: IC50), 45.3 µM; in assay [3], 21.7 µM; at Pancreatic alpha-amylase, 17.8 µM.
`CCOc1ccc2nc(N/C(=C\C(=O)c3ccccc3)SC)sc2c1`: the 50% inhibitory concentration (IC50) result in assay [1] was “Not Active”; in assay [2], “Not Active”; in assay [3] it was 18 µM; on Pancreatic alpha-amylase, 16.3 µM.
`CS/C(=C/C(=O)c1ccc(Br)cc1)Nc1nc2cc(C)c(C)cc2s1`: the IC50 in assay [1] (read-out: IC50) amounted to 16.7 µM; in assay [2] (read-out: IC50), 25.9 µM; in assay [3] it was 24.7 µM; against Pancreatic alpha-amylase, 16.9 µM.
Turning to `CS/C(=C/C(=O)c1ccc(Cl)cc1)Nc1nc2ccccc2s1`, the IC50 in assay [1] (read-out: IC50) came to 15 µM; in assay [2] (read-out: IC50), 44.5 µM; in assay [3] it was 32.4 µM; against Pancreatic alpha-amylase it was 20.3 µM.
The like results for `CCOc1ccc2nc(N/C(=C\C(=O)c3ccc(Cl)cc3)SC)sc2c1` were, in that order, 17.4 µM, 14.7 µM, 26.5 µM and 17.9 µM.
The like results for `CS/C(=C/C(=O)c1ccc(F)cc1)Nc1nc2ccccc2s1` were, in that order, 21.7 µM, 32.1 µM, 33.6 µM and 19.9 µM.
For `CCOc1ccc2nc(N/C(=C\C(=O)c3ccc(F)cc3)SC)sc2c1`, the IC50 was 24.2 µM in assay [1] (read-out: IC50), 49.4 µM in assay [2] (read-out: IC50), 23.5 µM in assay [3] and 18.4 µM against Pancreatic alpha-amylase.
Turning to `CCOc1ccc2nc(N/C(=C\C(=O)c3ccc(OC)cc3)SC)sc2c1`, the 50% inhibitory concentration (IC50) in assay [1] (read-out: IC50) stood at 21.4 µM; in assay [2] (read-out: IC50), 29.3 µM; in assay [3], 23.2 µM; on Pancreatic alpha-amylase it was 18.6 µM.
Regarding `CS/C(=C/C(=O)c1ccc(C)cc1)Nc1nc2ccccc2s1`, the IC50 was 22.5 µM in assay [1] (read-out: IC50), 30 µM in assay [2] (read-out: IC50), 26.9 µM in assay [3] and 20.6 µM against Pancreatic alpha-amylase.
Take `C[C@H]1O[C@H](O[C@H]2[C@H](O)[C@@H](O)[C@@H](O[C@H]3[C@H](O)[C@@H](O)C(O)O[C@@H]3CO)O[C@@H]2CO)[C@H](O)[C@@H](O)[C@@H]1N[C@H]1C=C(CO)[C@@H](O)[C@H](O)[C@H]1O` (some centres not stated) [ACARBOSE]: the IC50 in assay [1] (read-out: IC50) was above 100 µM; in assay [2], “Not Active”; in assay [3], above 100 µM.
